NTR1 ag = agonists of human neurotensin receptor NTR1; AID 493036; 0.17% of 330,000 active; P30989; activation, % at 20 µM; NTR1-U2OS beta-arrestin-GFP spot imaging, agonist mode;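 active means activation at or above 40% of the spot to cytoplasm intensity ratio, with at least 20 cells analyzed; inconclusive means wells under 20 cells, flagged as cytotoxic or low count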;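 further: 0% = DMSO without peptide and 100% = 100 nM NTR1 peptide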
MC4R antagonist = blocks human MC4R cAMP signaling | AID 540295 | MC4R-expressing cells, MTII-stimulated cAMP, LANCE TR-FRET | inhibition, % at 6.5 µM | 0.48% of 360,000 active | P32245;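 active means inhibition above its plate's cutoff, the mean of tested wells on that plate plus 3 SD, cut at about 29% in these data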;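 further: 0% = Melanotan II alone and 100% = Melanotan II plus saturating MCL0020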
Target sequence (P32245 whole entry, looked up): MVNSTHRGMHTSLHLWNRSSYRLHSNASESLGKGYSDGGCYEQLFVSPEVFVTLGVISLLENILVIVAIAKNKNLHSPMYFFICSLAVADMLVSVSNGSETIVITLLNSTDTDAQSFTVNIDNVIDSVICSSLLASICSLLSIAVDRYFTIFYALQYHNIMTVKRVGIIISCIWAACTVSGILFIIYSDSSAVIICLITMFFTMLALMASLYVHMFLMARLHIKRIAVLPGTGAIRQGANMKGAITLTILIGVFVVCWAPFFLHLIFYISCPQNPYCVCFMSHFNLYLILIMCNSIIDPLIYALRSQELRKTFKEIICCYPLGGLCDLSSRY
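Assay system: U2OS cells stably expressing human melanocortin 4 receptor (MC4R) / Dosing: 6.5 µM / Timing: compound 30 min, challenge 1 h, detection 1 h / Measured by: Eu-cAMP/anti-cAMP TR-FRET, emission 671 nm / Replicates: singlicate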
MC4R barr agon = human MC4R agonism via beta-arrestin. P32245. U2OS MC4R beta-arrestin complementation, luminescence; percent of melanotan II response, DMSO zero. activation, % at 8.9 µM. 0.98% of 360,000 active;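 active means activation above a per-plate cutoff, the mean activation of sample wells on that plate plus 3 SD, cut at about 8% in these data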
AI-2 QS mod = modulators of Vibrio harveyi AI-2 quorum sensing system; Vibrio harveyi JMH597 AI-2 luminescence/OD600 ratio, 9 h; active compounds read low; strain lacks LuxN and CqsS sensors; 0 = neutral-control median; activity change, % at 7.5 µM; 0.4% of 300,000 active; AID 2094; in the data active means activity change below about -75%, passing the limit was not always enough; inconclusive means no clear call, values can overlap the other calls;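 further: luminescence divided by OD600 gain over 9 h not by final OD600 alone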
The depositor's hits bear a star; ? = inconclusive; nt = no result given. Hits are enriched below; roughly 1.8% of the tested compounds scored in any of these assays.

SMILES | NTR1 ag | MC4R antagonist | MC4R barr agon | AI-2 QS mod
CN(CC(=O)Nc1ccccc1Cl)C(=O)COC(=O)c1ccc(Cl)cc1[N+](=O)[O-] | 0 | 6 | -3 | -94*
O=S(=O)(Nc1ccc(N=Nc2ccccc2)cc1)c1ccccc1 | 3 | 0 | 8.3* | 22
COc1cccc(-n2ccn(CC(=O)NCCc3ccccc3)c(=O)c2=O)c1 | 0 | 3 | -1 | 11
C=CCc1ccccc1OCC(O)CN1CCN(c2ccc(OC)cc2)CC1 (stereo not given) | 3 | 22 | 8.7* | 10
Cn1c(N)c(C(=O)COC(=O)CC(NC(N)=O)c2ccc(Cl)cc2)c(=O)n(C)c1=O (stereo not given) | 0 | 5 | 0 | nt
C[n+]1cn(CC(O)COCc2ccccc2)c2ccccc21 (stereo not given) | 0 | 10 | 0 | 4
CC[C@]12c3[nH]c4ccc(OC)cc4c3CCN1C(=O)C(CC(=O)NCCCOC)C[C@@H]2C(=O)N1CCN(C(=O)c2ccco2)CC1 (stereo not given in full) | 1 | -1 | -3 | nt
CCOc1cc(C2c3c(oc4ccccc4c3=O)C(=O)N2c2nccs2)ccc1O (stereo not given) | 4 | -4 | 9.5* | 24
Cc1cccc(Nc2nc(-c3ccc(O)cc3O)cs2)n1 | 11 | 12 | 9.4* | nt
CC(C)c1ccc2c(c1)C1(NN=C(c3ccccc3)S1)C(=O)N2 (stereo not given) | 6 | 6 | 2 | -91*
O=C(N/N=C\c1ccc([N+](=O)[O-])s1)C1COc2ccccc2O1 (stereo not given) | 1 | 4 | -2 | -86*
O=C(Nc1ccc(S(=O)(=O)Nc2ccccn2)cc1)c1cccc(Br)c1 | 0 | 8 | -2 | -81*
CCCCN(C=O)c1c(CC)nc2c(OCC(=O)c3ccc(F)cc3)cccn12 | nt | 0 | 1 | nt
O=C(COc1coc(CN2CCN(c3ccccc3)CC2)cc1=O)Nc1ccc(F)cc1 | 3 | 2 | 2 | 26
N#C/C(=C/c1ccc(N2CCCCCC2)o1)c1cccc(F)c1 | -4 | 10 | 8.7* | 12
CC(=O)c1cccc(NC(=O)CCc2nc3sc4c(c3c(=O)[nH]2)CCCC4)c1 | 1 | 6 | -3 | 16
CC(=O)Cc1cc(O)c2ccccc2c1OC(=O)c1ccc(Br)cc1 | 0 | -1 | 17* | 11
Cc1ccc(NC(=O)COC(=O)/C=C/c2cccc(Cl)c2)cc1S(=O)(=O)N1CCOCC1 | 0 | -1 | 0 | -16
Cc1cc(SCC(=O)OCC(=O)N(C)c2ccccc2)nc2ccccc12 | 3 | -7 | 2 | 36
C[C@H](CO)N1C[C@H](C)[C@@H](CN(C)CC2CC2)Oc2c(NC(=O)Cc3ccccc3)cccc2C1=O | -2 | 0 | 0 | nt
Cc1ccc(N(C(=O)C(F)(F)F)C(C(=O)NC2CCCCC2)c2cccs2)cc1 (stereo not given) | 2 | 11 | 15* | -2
N#Cc1c(N2CCOCC2)nsc1-c1ccc(C(F)(F)F)cc1 | 2 | 21 | 3 | 7
CN1CCN(C(c2ccc(C(F)(F)F)cc2)c2cc(Cl)c3cccnc3c2O)CC1 (stereo not given) | 13 | nt | nt | -85*
Cc1cccc(N(C(=O)c2snc(C(N)=O)c2N)C(C(=O)NCc2ccccc2)c2ccncc2)c1 (stereo not given) | -1 | 1 | -1 | 11
O=c1c2cc(Cl)ccc2nc(-c2ccc([N+](=O)[O-])cc2)n1O | -1 | 3 | -2 | -83*
SMILES | NTR1 ag | MC4R antagonist | MC4R barr agon | AI-2 QS mod
Cc1ccccc1/C=N/Nc1ccnc2cc(Cl)ccc12 | nt | -2 | 8.5* | 17
Cc1ccc(SCCC(=O)OC(C)C(=O)Nc2ccccc2)cc1 (stereo not given) | 0 | -2 | -2 | 25
Cc1csc2c(=O)sc(NC(=O)c3cccs3)nc12 | 1 | -17 | 8.5* | 18
COc1ccc(NC(=O)[C@H](C)NC(=O)[C@@H]2Cc3ccccc3CN2C(=O)OC(C)(C)C)cc1 | 0 | 0 | -3 | -3
CCCCCCCCOC(=O)CCc1c(C)[nH]c(=S)[nH]c1=O | 2 | 1 | 9.0* | 30
O=C(COC(=O)/C=C/c1ccccc1Cl)NC(=O)NCc1ccccc1 | 1 | -2 | 8.4* | nt
Cc1[nH]c(-c2ccccn2)nc(=S)c1Cl | 0 | 3 | -1 | -88*
CCSc1nnc(NC(=O)CCNS(=O)(=O)c2ccccc2F)s1 | 5 | 17 | 0 | 17
CCN(CC(=O)NCc1ccc(F)cc1)C(=O)/C=C/c1cc(OC)ccc1OC | -1 | -2 | -1 | 13
CO[C@H]1C=CO[C@@]2(C)Oc3c(C)c(O)c4c(O)c(c5c(nc6cc(C)ccn65)c4c3C2=O)NC(=O)C(C)=CC=C[C@H](C)[C@H](O)[C@@H](C)[C@@H](O)[C@@H](C)[C@H](OC(C)=O)[C@@H]1C | 4 | nt | nt | -219*
